How the values were obtained:
[1] = target: Sodium-dependent dopamine transporter (Rattus norvegicus, UniProt P23977); assay: Displacement of [3H]WIN35428 from DAT in Sprague-Dawley rat striatal membranes incubated for 120 mins by microbeta scintillation counting method; type: cell membranes, Striatum, Membrane
[2] = target: Sodium-dependent serotonin transporter (Rattus norvegicus, UniProt P31652); assay: Displacement of [3H]citalopram from SERT in Sprague-Dawley rat midbrain membranes incubated for 60 mins by microbeta scintillation counting method; type: cell membranes, Membrane
[3] = target: Sigma non-opioid intracellular receptor 1 (Cavia porcellus, UniProt Q60492); assay: Displacement of [3H](+)-pentazocine from sigma 1 receptor in guinea pig brain cortex membranes after 120 mins by scintillation counting analysis; type: cell membranes, Membrane
Method in brief: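 Male guinea pig cortex membranes in 10 mM Tris-HCl/0.32 M sucrose pH 7.4, 5.0 mg/well original wet weight; [3H](+)-pentazocine 3 nM final; inhibitor serial dilutions in 30% DMSO vehicle, triplicate; 120 min at RT; nonspecific with 10 μM PRE084 or (+)-pentazocine.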

Rattus norvegicus = organism: Rattus norvegicus; assay: Selectivity ratio of Ki for SERT in Sprague-Dawley rat midbrain membranes to Ki for DAT in Sprague-Dawley rat striatum membranes
[4] = Selectivity ratio of Ki for sigma 1 receptor in guinea pig brain cortex membranes to Ki for DAT in Sprague-Dawley rat striatum membranes; type: cell membranes
D(2) dopamine receptor = D(2) dopamine receptor (Homo sapiens, UniProt P14416); assay: Displacement of [3H]-N-methylspiperone from human D2L receptor expressed in HEK293 cell membranes measured after 60 mins by microbeta scintillation counting method; parameters: species or system Membrane
Method in brief: (§1)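 Membranes from HEK293 cells stably expressing human D2LR, D3R or D4.4R; 20 μg/well protein (D2LR, D3R) or 30 μg/well (D4.4R); [3H]-N-methylspiperone 0.4 nM final; half-log dilutions in 30% DMSO, triplicate; 60 min RT; nonspecific 10 μM (+)-butaclamol.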

D(3) dopamine receptor = D(3) dopamine receptor (Homo sapiens, UniProt P35462); assay: Displacement of [3H]-N-methylspiperone from human D3 receptor expressed in HEK293 cell membranes measured after 60 mins by microbeta scintillation counting method; parameters: species or system Membrane; method in brief: as §1
[5] = Metabolic stability in rat liver microsomes assessed as compound remaining at 10 uM incubated for 60 mins in presence of NADPH regenerating system by LC-MS/MS analysis; type: ADME, Microsome; conditions: 1 h
[6] = Metabolic stability in rat liver microsomes assessed as compound remaining at 10 uM in presence of NADPH regenerating system by LC-MS/MS analysis; type: ADME, Microsome
D(4) dopamine receptor = target: T1, D(4) dopamine receptor (Homo sapiens, UniProt P21917); assay: Displacement of [3H]-N-methylspiperone from human D4.4 receptor expressed in HEK293 cell membranes measured after 60 mins by microbeta scintillation counting method; parameters: species or system Membrane; method in brief: as §1
T1 sequence (P21917 whole entry): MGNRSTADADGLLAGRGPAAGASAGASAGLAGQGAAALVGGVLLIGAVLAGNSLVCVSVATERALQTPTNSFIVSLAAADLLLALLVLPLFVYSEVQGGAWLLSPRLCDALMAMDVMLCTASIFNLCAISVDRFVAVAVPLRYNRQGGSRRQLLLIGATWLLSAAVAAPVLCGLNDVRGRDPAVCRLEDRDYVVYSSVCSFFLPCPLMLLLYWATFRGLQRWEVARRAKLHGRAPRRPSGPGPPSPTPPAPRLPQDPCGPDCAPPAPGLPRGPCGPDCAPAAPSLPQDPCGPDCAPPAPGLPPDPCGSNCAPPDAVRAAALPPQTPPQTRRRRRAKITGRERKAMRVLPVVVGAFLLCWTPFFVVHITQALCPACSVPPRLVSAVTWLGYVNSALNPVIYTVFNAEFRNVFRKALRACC

[7] = Displacement of [3H]-Nisoxetine from NET in Sprague-Dawley rat frontal cortex membrane after 180 mins by microbeta scintillation counting method; type: cell membranes

Chain of D(2) dopamine receptor (P14416 whole entry): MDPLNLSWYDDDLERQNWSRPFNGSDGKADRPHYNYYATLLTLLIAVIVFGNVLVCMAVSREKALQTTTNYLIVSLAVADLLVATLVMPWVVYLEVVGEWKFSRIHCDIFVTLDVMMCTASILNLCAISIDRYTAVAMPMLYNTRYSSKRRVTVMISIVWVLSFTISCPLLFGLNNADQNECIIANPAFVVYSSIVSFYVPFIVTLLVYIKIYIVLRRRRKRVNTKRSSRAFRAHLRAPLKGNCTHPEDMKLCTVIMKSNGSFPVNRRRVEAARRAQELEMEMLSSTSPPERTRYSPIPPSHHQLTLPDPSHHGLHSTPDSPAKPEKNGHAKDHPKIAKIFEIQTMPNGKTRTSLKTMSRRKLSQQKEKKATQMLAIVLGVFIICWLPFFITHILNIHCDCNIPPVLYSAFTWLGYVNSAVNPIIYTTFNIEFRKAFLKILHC
Chain of Sodium-dependent serotonin transporter (P31652 whole entry): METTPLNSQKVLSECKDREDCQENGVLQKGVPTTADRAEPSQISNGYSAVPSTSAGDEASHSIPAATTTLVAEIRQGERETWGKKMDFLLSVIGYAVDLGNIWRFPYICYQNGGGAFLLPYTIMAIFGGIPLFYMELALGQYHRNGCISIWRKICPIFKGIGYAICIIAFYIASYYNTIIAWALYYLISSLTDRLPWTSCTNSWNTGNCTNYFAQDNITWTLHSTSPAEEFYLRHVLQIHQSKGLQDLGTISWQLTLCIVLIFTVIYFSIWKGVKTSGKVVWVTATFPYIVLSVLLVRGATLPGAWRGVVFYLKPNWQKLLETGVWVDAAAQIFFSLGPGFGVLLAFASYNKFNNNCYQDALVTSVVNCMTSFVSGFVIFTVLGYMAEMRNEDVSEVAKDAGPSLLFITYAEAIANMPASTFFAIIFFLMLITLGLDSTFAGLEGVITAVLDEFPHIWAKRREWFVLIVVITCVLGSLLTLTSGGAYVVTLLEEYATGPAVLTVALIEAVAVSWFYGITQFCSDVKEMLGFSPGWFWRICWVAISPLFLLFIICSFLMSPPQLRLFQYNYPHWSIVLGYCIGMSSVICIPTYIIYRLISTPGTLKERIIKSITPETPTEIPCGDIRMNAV
Chain of Sodium-dependent dopamine transporter (P23977 whole entry): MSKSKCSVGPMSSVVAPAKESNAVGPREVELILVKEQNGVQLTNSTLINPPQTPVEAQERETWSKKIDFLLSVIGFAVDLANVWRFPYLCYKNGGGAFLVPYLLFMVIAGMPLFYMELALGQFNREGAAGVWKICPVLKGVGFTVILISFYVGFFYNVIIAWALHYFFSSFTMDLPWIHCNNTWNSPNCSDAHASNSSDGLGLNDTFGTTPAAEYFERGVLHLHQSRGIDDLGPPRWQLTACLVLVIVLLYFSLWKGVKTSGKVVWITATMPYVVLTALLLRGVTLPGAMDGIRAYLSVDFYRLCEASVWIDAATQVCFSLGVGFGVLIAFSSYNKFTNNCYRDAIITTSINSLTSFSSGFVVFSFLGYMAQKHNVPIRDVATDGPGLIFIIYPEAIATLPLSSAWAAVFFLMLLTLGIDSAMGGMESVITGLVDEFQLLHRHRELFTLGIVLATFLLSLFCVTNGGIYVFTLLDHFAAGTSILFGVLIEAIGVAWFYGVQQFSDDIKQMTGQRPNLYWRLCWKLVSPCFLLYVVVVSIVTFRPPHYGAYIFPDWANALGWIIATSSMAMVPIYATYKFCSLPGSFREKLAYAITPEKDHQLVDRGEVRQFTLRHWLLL
Chain of Sigma non-opioid intracellular receptor 1 (Q60492 whole entry): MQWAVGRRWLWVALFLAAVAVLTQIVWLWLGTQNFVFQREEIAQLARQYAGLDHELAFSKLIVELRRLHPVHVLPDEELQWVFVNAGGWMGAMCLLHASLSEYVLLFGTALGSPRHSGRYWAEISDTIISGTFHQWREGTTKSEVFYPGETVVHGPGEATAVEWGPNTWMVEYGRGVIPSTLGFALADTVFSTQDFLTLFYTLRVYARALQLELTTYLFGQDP
Chain of D(3) dopamine receptor (P35462 whole entry): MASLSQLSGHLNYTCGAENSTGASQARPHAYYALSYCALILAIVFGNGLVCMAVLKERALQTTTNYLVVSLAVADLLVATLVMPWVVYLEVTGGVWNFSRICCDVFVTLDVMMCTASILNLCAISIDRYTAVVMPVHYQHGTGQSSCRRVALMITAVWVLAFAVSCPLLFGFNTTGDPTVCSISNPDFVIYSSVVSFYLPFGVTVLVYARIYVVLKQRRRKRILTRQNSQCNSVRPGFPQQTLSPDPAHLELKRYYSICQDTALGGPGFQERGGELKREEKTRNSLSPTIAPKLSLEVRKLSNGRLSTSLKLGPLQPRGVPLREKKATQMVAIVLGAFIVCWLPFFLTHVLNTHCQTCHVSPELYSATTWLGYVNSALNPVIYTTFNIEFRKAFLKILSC

SMILES: Fc1ccc(C(SCCNC2CCN(Cc3cc4ccccc4o3)CC2)c2ccc(F)cc2)cc1
- Ki [1]: 120 nM
- Ki [2]: 695 nM
- Ki [3]: 205 nM
- Ratio Ki (Rattus norvegicus): 5.79
- Ratio Ki [4]: 1.71

SMILES: O=C(c1ccccc1F)N1CCC(NCCSC(c2ccc(F)cc2)c2ccc(F)cc2)CC1
- Ki [1]: 46.1 nM
- Ki [2]: 351 nM
- Ki [3]: 3.57 nM
- Ratio Ki (Rattus norvegicus): 7.61
- Ratio Ki [4]: 0.08

SMILES: O=C(c1ccccc1)N1CCC(NCC[S+]([O-])C(c2ccc(F)cc2)c2ccc(F)cc2)CC1 (stereo unspecified)
- Ki [3]: 585 nM

SMILES: Fc1ccc(C(SCCNC2CCN(Cc3ccccc3)CC2)c2ccc(F)cc2)cc1
- Ki [3]: 3.81 nM
- Ratio Ki (Rattus norvegicus): 12.4
- Ratio Ki [4]: 0.12

SMILES: CC(C)(C)C(=O)N1CCC(NCC[S+]([O-])C(c2ccc(F)cc2)c2ccc(F)cc2)CC1 (stereo unspecified)
- Ki [3]: 11200 nM
- Ratio Ki (Rattus norvegicus): 3.14
- Ratio Ki [4]: 1.1

SMILES: Fc1ccc(CNC2CCN(CCSC(c3ccc(F)cc3)c3ccc(F)cc3)CC2)cc1
- Ki [3]: 41.4 nM
- Ratio Ki (Rattus norvegicus): 4.79
- Ratio Ki [4]: 0.74

SMILES: CC(O)CN1[C@H](C)CN(CCSC(c2ccc(F)cc2)c2ccc(F)cc2)C[C@@H]1C (stereo partly specified)
- Ratio Ki (Rattus norvegicus): 641
- Ratio Ki [4]: 0.243
- Ki (D(2) dopamine receptor): 11900 nM
- Ki (D(3) dopamine receptor): 1470 nM

SMILES: [O-][S+](CCNC1CCN(CC(O)Cc2ccccc2)CC1)C(c1ccc(F)cc1)c1ccc(F)cc1 (stereo unspecified)
- Ki [3]: 351 nM
- Ratio Ki (Rattus norvegicus): 6.53
- Ratio Ki [4]: 3.82
- Ki (D(2) dopamine receptor): 6610 nM
- Ki (D(3) dopamine receptor): 5500 nM
- Stabilty [5]: 22%
- Stabilty [6]: 100%

SMILES: OC(CNC1CCN(CCSC(c2ccc(F)cc2)c2ccc(F)cc2)CC1)Cc1ccccc1 (stereo unspecified)
- Ki [3]: 88 nM
- Ratio Ki (Rattus norvegicus): 1.4
- Ratio Ki [4]: 1.84
- Ki (D(2) dopamine receptor): 2270 nM
- Ki (D(3) dopamine receptor): 701 nM
- Ki (D(4) dopamine receptor): 2670 nM
- Stabilty [5]: 69%
- Stabilty [6]: 100%

SMILES: O=C(c1cc2ccccc2o1)N1CCC(NCCSC(c2ccc(F)cc2)c2ccc(F)cc2)CC1
- Ki [3]: 304 nM

SMILES: CN(CCSC(c1ccc(F)cc1)c1ccc(F)cc1)C1CCN(C(=O)c2ccc(F)cc2)CC1
- Ki [1]: 190 nM
- Ki [2]: 2440 nM
- Ki [3]: 7.11 nM
- Ratio Ki (Rattus norvegicus): 12.8
- Ratio Ki [4]: 0.04

SMILES: Fc1ccc(C(SCCN2CCC(NCc3ccccc3)CC2)c2ccc(F)cc2)cc1
- Ki [3]: 60.9 nM
- Ratio Ki (Rattus norvegicus): 3.06
- Ratio Ki [4]: 0.56

SMILES: O=C(c1ccccc1F)N1CCC(NCC[S+]([O-])C(c2ccc(F)cc2)c2ccc(F)cc2)CC1 (stereo unspecified)
- Ki [1]: 604 nM
- Ki [2]: 14200 nM
- Ki [3]: 1310 nM
- Ratio Ki (Rattus norvegicus): 23.5
- Ratio Ki [4]: 2.16

SMILES: Fc1ccc(C(SCCNC2CCN(Cc3ccc(Cl)cc3)CC2)c2ccc(F)cc2)cc1
- Ki [3]: 45.5 nM
- Ratio Ki (Rattus norvegicus): 9.04
- Ratio Ki [4]: 1.15

SMILES: NC(=O)C[S+]([O-])C(c1ccccc1)c1ccccc1 (racemic) [MODAFINIL]
- Ki (D(2) dopamine receptor): > 100000 nM
- Ki (D(3) dopamine receptor): 39000 nM
- Ki (D(4) dopamine receptor): > 100000 nM

SMILES: NC(=O)C[S@@+]([O-])C(c1ccc(F)cc1)c1ccc(F)cc1
- Ki [1]: 4830 nM
- Ki [2]: 38900 nM
- Ki [3]: > 100000 nM
- Ratio Ki (Rattus norvegicus): 8.05
- Ratio Ki [4]: > 21

SMILES: O=C(c1ccccc1)N1CCC(NCCSC(c2ccc(F)cc2)c2ccc(F)cc2)CC1
- Ki [1]: 4.51 nM
- Ki [2]: 283 nM
- Ki [3]: 2.03 nM
- Ratio Ki (Rattus norvegicus): 62.8
- Ratio Ki [4]: 0.45
- Ki (D(2) dopamine receptor): 2900 nM
- Ki (D(3) dopamine receptor): 2510 nM
- Ki (D(4) dopamine receptor): 4110 nM
- Ki [7]: 920 nM
- Stabilty [5]: 7%
- Stabilty [6]: 100%

SMILES: CN(CCSC(c1ccc(F)cc1)c1ccc(F)cc1)C1CCN(C(=O)c2ccccc2F)CC1
- Ki [1]: 222 nM
- Ki [2]: 992 nM
- Ki [3]: 5.87 nM
- Ratio Ki (Rattus norvegicus): 4.47
- Ratio Ki [4]: 0.03

SMILES: Fc1ccc(C(SCCNC2CCN(Cc3cc4ccccc4[nH]3)CC2)c2ccc(F)cc2)cc1
- Ki [3]: 205 nM

SMILES: O=C(c1cc2ccccc2[nH]1)N1CCC(NCCSC(c2ccc(F)cc2)c2ccc(F)cc2)CC1
- Ki [1]: 177 nM
- Ki [3]: 1130 nM

SMILES: CC(O)CN1CCN(CC[S+]([O-])C(c2ccc(F)cc2)c2ccc(F)cc2)CC1 (stereo unspecified)
- Ki [2]: 97800 nM
- Ki [3]: 454 nM
- Ki [7]: > 100000 nM
